Experiment [1] can be described thus: Inhibitory activity against HIV-I mediated cytopathic effect in MT-2 cells. The following applies: Human immunodeficiency virus 1, MT2. In kind it is functional, cell-based. The method, boiled down: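 1×10^4 MT-2 cells infected with diluted HIV-1 IIIB in RPMI 1640 with 10% FBS, graded compound concentrations; medium changed during culture. On day 6 post-infection, XTT (1 mg/mL) added, formazan read at 450 nm after 4 h; percent CPE inhibition and IC50 calculated.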
On the technique in general: Cytopathic effects are the visible damage that an infection or toxin causes in cultured cells.

Experiment [2] in a line: Inhibitory activity against NC-1 binding to N-36/C-34 peptide complex. In kind it is functional. In a few lines:
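Sandwich ELISA: N-36 (2 μM) preincubated with graded compound 30 min at 37 °C, then C-34 (2 μM) added for 30 min at 37 °C. Mixture captured on wells coated with rabbit anti-N36(L6)C34 IgG (10 μg/mL), detected with mAb NC-1, biotin anti-mouse IgG, streptavidin-HRP and TMB; A450 read; IC50 via Calcusyn.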

Experiment [3] concerns Human immunodeficiency virus 1. The experiment can be described thus: Selectivity index was determined by CC50/IC50 for Cytopathic effect. In kind it is functional. In a few lines:
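Ratio of CC50 (XTT viability in uninfected MT-2 cells) to IC50 from HIV-1 IIIB CPE protection in MT-2 cells (XTT read-out, day 6).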

The nature of experiment [4]: Inhibitory activity against HIV-I mediated H9 cells fusion. In kind it is functional, cell-based, Human immunodeficiency virus 1. The method, boiled down: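 Dye transfer fusion assay: BCECF-AM-labeled H9/HIV-1 IIIB cells co-cultured with MT-2 cells (1:10) for 2 h at 37 °C with or without compound. Fused and unfused labeled cells counted by fluorescence microscopy; percent inhibition and IC50 derived.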

The subject of experiment [5] is MT-2 cells (Homo sapiens). Briefly: In vitro for the cytotoxicity in MT-2 cells.

In brackets after ≈: the same amount, converted by molar mass.

The record followed here is ChEMBL document CHEMBL1132348, “Structure-based identification of small molecule antiviral compounds targeted to the gp41 core structure of the human immunodeficiency virus type 1” (J Med Chem, 1999).

Take `O=C(Nc1ccc(Cl)c(Cl)c1)O/N=C(/c1ccccc1)c1ccc(-c2ccccc2)cc1`: the IC50 in experiment [1], in experiment [2] and in experiment [4] was greater than 100 µg/mL in each case. The compound further gave a Selectivity index in experiment [3] of less than 1. The CC50 in experiment [5] turned out to be 74.7 µg/mL (≈ 162 µM).
With `Cc1ccc(N(C(=O)Nc2ccccc2)C(C)c2nc(O)c3ccccc3n2)c(C)c1` (stereo not given), the 50% inhibitory concentration (IC50) in experiment [1], in experiment [2] and in experiment [4] was greater than 100 µg/mL in each case. For the same compound, the Selectivity index in experiment [3] is less than 1. Moreover, the midpoint of cytotoxicity in experiment [5], the CC50, lay at 40.8 µg/mL (≈ 98.8 µM).
With `C=C[C@H]1CN2CC[C@H]1C[C@@H]2[C@@H](OC(=O)c1ccc(OC)cc1)c1ccnc2ccccc12`, the IC50 in experiment [1], in experiment [2] and in experiment [4] was greater than 100 µg/mL in each case. Besides, the Selectivity index in experiment [3] is less than 1. The CC50 in experiment [5] was 74.1 µg/mL (≈ 173 µM).
With `Cc1ccc(C(=O)Nc2cccc(C(=O)N/N=C/c3ccc(Br)cc3)c2)cc1`, the IC50 in experiment [1], in experiment [2] and in experiment [4] was greater than 100 µg/mL each time. Moreover, the Selectivity index in experiment [3] is less than 1. Also, the CC50 in experiment [5] was determined as 24.9 µg/mL (≈ 57.1 µM).
As for `Cc1ccc(/N=N/c2c(S(=O)(=O)O)cc3cc(S(=O)(=O)O)cc(Nc4nc(Cl)nc(N(C)c5ccccc5)n4)c3c2O)c(S(=O)(=O)O)c1`, the figures for the IC50 in experiment [1], in experiment [2] and in experiment [4] were 30.8 µg/mL (≈ 41.8 µM), 3.18 µg/mL (≈ 4.32 µM) and 21.85 µg/mL (≈ 29.7 µM), respectively. The compound further returned a Selectivity index in experiment [3] of 9.43. For the same compound, the CC50 in experiment [5] turned out to be 290 µg/mL (≈ 394 µM).
As for `O=P(CCP(c1ccccc1)c1ccccc1)(c1ccccc1)c1ccccc1`, the IC50 is greater than 100 µg/mL in experiment [1], greater than 100 µg/mL in experiment [2] and 52.27 µg/mL (≈ 126 µM) in experiment [4]. The same compound registered a Selectivity index in experiment [3] of less than 1. In addition, the CC50 in experiment [5] was 28.9 µg/mL (≈ 69.7 µM).
As to `CC[C@H]1CN2CC[C@H]1C[C@@H]2[C@@H](OC(=O)c1ccccc1Cl)c1ccnc2ccc(OC)cc12`, the values for the 50% inhibitory concentration (IC50) in experiment [1], in experiment [2] and in experiment [4] were greater than 100 µg/mL, greater than 100 µg/mL and 59.78 µg/mL (≈ 129 µM), respectively. In experiment [3], this compound yielded a Selectivity index of less than 1. The compound also displayed a CC50 in experiment [5] of 41.3 µg/mL (≈ 88.9 µM).
With `O=C(Nc1cc([N+](=O)[O-])ccc1-c1ccc([N+](=O)[O-])cc1)c1ccc([N+](=O)[O-])cc1Cl`, the IC50 in experiment [1], in experiment [2] and in experiment [4] was greater than 100 µg/mL in each case. Moreover, the Selectivity index in experiment [3] was less than 1. The compound further displayed a CC50 in experiment [5] of 47.2 µg/mL (≈ 107 µM).
Take `CC(Nc1ccccc1Cl)c1nc2ccccc2c(=O)n1Cc1ccccc1` (stereo not given): the IC50 in experiment [1], in experiment [2] and in experiment [4] was greater than 100 µg/mL in each case. In experiment [3], this compound yielded a Selectivity index of less than 1. For the same compound, half-maximal cytotoxicity in experiment [5] (CC50) was put at 86.8 µg/mL (≈ 223 µM).
`C/C(=N/OC(=O)NS(=O)(=O)c1ccc(C)cc1)c1cc2ccccc2oc1=O`: the IC50 in experiment [1], in experiment [2] and in experiment [4] was greater than 100 µg/mL in each case. The compound also displayed a Selectivity index in experiment [3] of less than 1. This compound also yielded a CC50 in experiment [5] of 286 µg/mL (≈ 714 µM).
Consider `COc1ccc2c(c1)CCCC2=NOC(=O)Nc1ccccc1-c1ccccc1`, for which the IC50 in experiment [1], in experiment [2] and in experiment [4] was greater than 100 µg/mL in each case. In experiment [3], this compound displayed a Selectivity index of less than 1. The compound further displayed a half-maximal cytotoxic concentration (CC50) in experiment [5] of 46.8 µg/mL (≈ 121 µM).
For the compound `CC(c1nc2ccc(Cl)cc2c(=O)n1Cc1ccccc1)N(C(=O)c1ccc([N+](=O)[O-])cc1)c1ccc(F)cc1` (stereo not given), the IC50 in experiment [1], in experiment [2] and in experiment [4] was greater than 100 µg/mL throughout. Moreover, the Selectivity index in experiment [3] is less than 1. For the same compound, the midpoint of cytotoxicity in experiment [5], the CC50, lay at 30.2 µg/mL (≈ 54.2 µM).
For the compound `COc1ccc(S(=O)(=O)O)cc1/N=N/c1c(S(=O)(=O)O)cc2cc(Nc3nc(Nc4ccccc4)nc(Nc4cc(C)c(/N=N/c5cc(S(=O)(=O)O)cc6cc(S(=O)(=O)O)cc(O)c56)cc4OC)n3)ccc2c1O`, the results for the IC50 in experiment [1], in experiment [2] and in experiment [4] were 8.29 µg/mL (≈ 7.61 µM), 0.73 µg/mL (≈ 0.67 µM) and 4.95 µg/mL (≈ 4.55 µM), respectively. This compound yielded a Selectivity index in experiment [3] of 35.2. The same compound had a CC50 in experiment [5] of 292 µg/mL (≈ 268 µM).
As to `COC(=O)c1cc(C(=O)OC)cc(N(C(=O)Nc2ccc(Cl)c(Cl)c2)C(C)c2nc3ccccc3c(=O)n2Cc2ccccc2)c1` (stereo not given), the IC50 in experiment [1], in experiment [2] and in experiment [4] was greater than 100 µg/mL throughout. In addition, the Selectivity index in experiment [3] is less than 1. This compound yielded a CC50 in experiment [5] of 20.9 µg/mL (≈ 31.8 µM).
With `Cc1ccc(N(C(=O)Nc2cccc(Cl)c2)C(C)c2nc(O)c3ccccc3n2)c(C)c1` (stereo not given), the IC50 in experiment [1], in experiment [2] and in experiment [4] was greater than 100 µg/mL each time. In addition, the Selectivity index in experiment [3] was less than 1. The compound further showed a CC50 in experiment [5] of 54 µg/mL (≈ 121 µM).
Regarding `Cc1ccc(N(C(=O)Nc2ccc(Cl)c(Cl)c2)C(C)c2nc(O)c3ccccc3n2)c(C)c1` (stereo not given), the IC50 in experiment [1], in experiment [2] and in experiment [4] was greater than 100 µg/mL throughout. Also, the Selectivity index in experiment [3] was less than 1. In experiment [5], this compound came in with a CC50 of 39.2 µg/mL (≈ 81.5 µM).

Usually IC50 stands for the concentration at which inhibition is half-maximal. Broadly, the CC50 is the concentration at which the toxic effect on the cells reaches its halfway point.
